In ChEMBL document CHEMBL1124391, “Structure-activity relationships of novel vasopressin antagonists containing C-terminal diaminoalkanes and (aminoalkyl)guanidines” (J Med Chem, 1989):
Numbered stars: 1 amine (or outer) side, 2 acyl side, 3 side chain; on linkers, the order of the positions; unused ones are H or OH. Bridge positions count the residues as written; N and C are the ends. Square brackets hold non-standard residues; d marks the D form. Peptide text beside a SMILES is read from it. * marks the point of attachment. X1 = O=C(CC1(S[*:2])CCCCC1)[*:1]; Agmatine = N=C(N)NCCCCN*

Key:
[1] = target: Vasopressin V2 receptor (Rattus norvegicus) (UniProt Q00788); assay: Dose required to lower urine osmolality to 300 mOsm/kg in rat
Procedure, shortened: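 Male rats deprived of food and water overnight to reach a stable hydropenic state (raised plasma vasopressin, urine osmolality ≈1500 mOsm/kg H2O). Antagonist given at varying doses to groups of four rats. Urine volume and osmolality measured. The value is the dose that brings urine osmolality down to 300 mOsm/kg. Each determination averages four rats, and the reported value averages (n) determinations.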

[2] = target: Vasopressin V2 receptor (Sus scrofa) (UniProt P32307); assay: Inhibition constant for [3H]LVP binding to medullary membranes of pig kidney; type: tissue-based
Procedure, shortened: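 V2 receptor affinity measured on pig renal medullary membranes by competition with tritiated LVP, expressed as Kbind. Each determination averages triplicate tests, and the value averages (n) determinations.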

Vasopressin V2 receptor [3] = target: Vasopressin V2 receptor (Homo sapiens, UniProt P30518); assay: Inhibition constant for vasopressin-stimulated adenylate cyclase of medullary membranes of human kidney
Procedure, shortened: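 Human renal medullary membrane preparations used. Antagonism measured as inhibition of LVP-stimulated adenylate cyclase, expressed as Ki. Only selected analogues tested. Each determination averages triplicate tests, and the value averages (n) determinations.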

Vasopressin V2 receptor [4] = target: Vasopressin V2 receptor (Sus scrofa, UniProt P32307); assay: Inhibition constant for vasopressin-stimulated adenylate cyclase of medullary membranes of pig kidney
Procedure, shortened: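 Antagonism measured on pig renal medullary membranes as inhibition of LVP-stimulated adenylate cyclase, expressed as inhibition constant Ki. Each determination averages triplicate tests, and the value averages (n) determinations.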

Chain of Vasopressin V2 receptor (Homo sapiens, UniProt P30518) (P30518 whole entry): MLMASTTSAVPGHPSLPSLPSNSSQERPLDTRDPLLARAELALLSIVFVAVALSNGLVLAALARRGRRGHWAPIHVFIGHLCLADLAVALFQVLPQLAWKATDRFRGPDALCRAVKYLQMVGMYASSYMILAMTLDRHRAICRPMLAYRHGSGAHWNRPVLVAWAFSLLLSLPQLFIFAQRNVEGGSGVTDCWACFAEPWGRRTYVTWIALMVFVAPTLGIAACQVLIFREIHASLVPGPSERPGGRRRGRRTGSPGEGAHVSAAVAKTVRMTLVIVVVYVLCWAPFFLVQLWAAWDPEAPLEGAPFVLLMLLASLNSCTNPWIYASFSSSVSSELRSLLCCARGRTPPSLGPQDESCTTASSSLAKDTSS
Chain of Vasopressin V2 receptor (Rattus norvegicus) (Q00788 whole entry): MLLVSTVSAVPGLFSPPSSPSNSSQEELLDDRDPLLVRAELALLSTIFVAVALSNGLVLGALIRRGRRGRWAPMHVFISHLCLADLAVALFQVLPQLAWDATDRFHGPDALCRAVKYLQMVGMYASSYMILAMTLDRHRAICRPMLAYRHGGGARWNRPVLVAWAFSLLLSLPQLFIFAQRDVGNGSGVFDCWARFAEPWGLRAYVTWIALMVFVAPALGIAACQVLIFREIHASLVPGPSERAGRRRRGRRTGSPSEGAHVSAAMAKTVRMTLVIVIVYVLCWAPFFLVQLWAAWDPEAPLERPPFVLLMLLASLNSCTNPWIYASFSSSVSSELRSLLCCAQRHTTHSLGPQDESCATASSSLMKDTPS
Chain of Vasopressin V2 receptor (Sus scrofa, UniProt P32307) (P32307 whole entry): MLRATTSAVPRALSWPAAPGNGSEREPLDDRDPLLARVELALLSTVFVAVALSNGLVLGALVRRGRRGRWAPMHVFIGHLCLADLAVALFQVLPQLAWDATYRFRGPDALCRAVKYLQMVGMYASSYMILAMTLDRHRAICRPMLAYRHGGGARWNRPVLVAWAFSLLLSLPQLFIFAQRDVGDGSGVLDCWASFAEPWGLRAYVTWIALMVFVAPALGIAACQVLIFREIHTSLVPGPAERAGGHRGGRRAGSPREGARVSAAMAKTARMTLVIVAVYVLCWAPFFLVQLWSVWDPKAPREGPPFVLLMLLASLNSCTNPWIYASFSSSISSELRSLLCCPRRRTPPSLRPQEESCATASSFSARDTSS
Chain of Vasopressin V2 receptor (Sus scrofa) (P32307 whole entry): as above

ED300 [1] [mg/kg]	K bind [2] [nM]	Ki (Vasopressin V2 receptor [3]) [nM]	Ki (Vasopressin V2 receptor [4]) [nM]	Structure (SMILES)
0.059	26	3.3	–	CCOc1ccc(C[C@H]2NC(=O)CC3(CCCCC3)SSC[C@H](C(=O)N[C@H](CCCCN)C(N)=O)NC(=O)[C@@H](CC(N)=O)NC(=O)[C@H](C(C)C)NC(=O)[C@@H](Cc3ccccc3)NC2=O)cc1
–	–	3.7	6	CCOc1ccc(C[C@H]2NC(=O)CC3(CCCCC3)SSC[C@@H](C(=O)N3CCC[C@H]3C(=O)NCCCCN=C(N)N)NC(=O)[C@H](CC(N)=O)NC(=O)[C@H](C(C)C)NC(=O)[C@H](Cc3ccccc3)NC2=O)cc1 ([dY](Et)FVNCP-Agmatine; linker N-5 via X1)
